ChEMBL document CHEMBL1136109, “Polymer-assisted solution-phase (PASP) parallel synthesis of an alpha-ketothiazole library as tissue factor VIIa inhibitors” (Bioorg Med Chem Lett, 2003)

What was measured:
[1] = target: Coagulation factor X (Homo sapiens, UniProt P00742); assay: Inhibition of coagulation factor X
Summary of the method: (§1)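 Chromogenic enzyme assays: factor Xa, thrombin (IIa), or tissue factor/VIIa complex, each with its own specific chromogenic substrate. Activity was followed as the rise in absorbance at 405 nm from released p-nitroaniline as substrate was cleaved. Inhibition was taken as the reduced change in absorbance and expressed as IC50.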

[2] = target: T1, Coagulation factor VII (Homo sapiens, UniProt P08709); assay: Inhibition of tissue coagulation factor VII; summary of the method: as §1
T1 sequence (P08709 whole entry): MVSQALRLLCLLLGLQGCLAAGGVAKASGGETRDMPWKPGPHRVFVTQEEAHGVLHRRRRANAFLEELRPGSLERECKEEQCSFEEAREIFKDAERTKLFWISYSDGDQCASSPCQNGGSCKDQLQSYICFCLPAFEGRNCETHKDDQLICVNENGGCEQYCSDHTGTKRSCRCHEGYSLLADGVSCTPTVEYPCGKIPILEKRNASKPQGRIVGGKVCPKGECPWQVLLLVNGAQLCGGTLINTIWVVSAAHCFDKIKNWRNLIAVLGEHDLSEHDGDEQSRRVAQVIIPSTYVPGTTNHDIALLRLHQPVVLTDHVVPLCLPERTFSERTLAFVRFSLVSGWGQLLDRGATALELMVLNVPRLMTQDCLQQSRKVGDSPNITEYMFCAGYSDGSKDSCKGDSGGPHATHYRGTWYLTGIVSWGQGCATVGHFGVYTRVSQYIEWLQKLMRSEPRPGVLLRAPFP

[3] = target: Prothrombin (Homo sapiens, UniProt P00734); assay: Inhibitory activity against thrombin (IIa); summary of the method: as §1
[4] = target: Thrombin and coagulation factor VII (Homo sapiens) (UniProt P00734+P08709); assay: Selectivity ratio for tissue factor VIIa and thrombin (IIa); type: protein assay

Chain of Coagulation factor X (P00742 41-179 limits assumed): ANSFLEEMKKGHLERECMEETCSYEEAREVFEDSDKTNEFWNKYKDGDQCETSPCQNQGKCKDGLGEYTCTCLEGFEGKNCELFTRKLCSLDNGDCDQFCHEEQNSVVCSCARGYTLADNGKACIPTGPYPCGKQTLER
Chain of Coagulation factor X (P00742 235-488 limits assumed): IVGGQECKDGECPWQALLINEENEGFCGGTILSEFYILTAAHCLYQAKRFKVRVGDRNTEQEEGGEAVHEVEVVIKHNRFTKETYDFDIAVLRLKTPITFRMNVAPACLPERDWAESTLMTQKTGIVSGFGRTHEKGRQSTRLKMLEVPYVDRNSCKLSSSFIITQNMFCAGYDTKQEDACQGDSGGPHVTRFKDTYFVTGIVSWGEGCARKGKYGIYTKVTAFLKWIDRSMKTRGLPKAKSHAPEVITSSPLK

IC50 [1] [nM] | IC50 [2] [nM] | IC50 [3] [nM] | Ratio [4] | SMILES
270 | 230 | 14600 | 63 | N=C(N)NCCC[C@H](NC(=O)[C@H](Cc1cccc(Cl)c1)NC(=O)[C@@H](Cc1ccccc1)NS(=O)(=O)Cc1ccccc1)C(=O)c1nccs1
1000 | 800 | 84900 | 106 | N=C(N)NCCC[C@H](NC(=O)[C@H](Cc1cccc(C(F)(F)F)c1)NC(=O)[C@@H](Cc1ccccc1)NS(=O)(=O)Cc1ccccc1)C(=O)c1nccs1
330 | 240 | 21700 | – | Cc1ccccc1C[C@H](NC(=O)[C@@H](Cc1ccccc1)NS(=O)(=O)Cc1ccccc1)C(=O)N[C@@H](CCCNC(=N)N)C(=O)c1nccs1
250 | 200 | 15000 | 75 | N=C(N)NCCC[C@H](NC(=O)[C@H](Cc1cccc(F)c1)NC(=O)[C@@H](Cc1ccccc1)NS(=O)(=O)Cc1ccccc1)C(=O)c1nccs1
– | – | – | 58 | N=C(N)NCCC[C@H](NC(=O)[C@H](CC(N)=O)NC(=O)[C@@H](Cc1ccccc1)NS(=O)(=O)Cc1ccccc1)C(=O)c1nccs1
2100 | 1030 | 60000 | – | NC(=O)C[C@H](NC(=O)[C@@H](Cc1ccccc1)NS(=O)(=O)Cc1ccccc1)C(=O)N[C@@H](CCCN=C(N)N)C(=O)c1nccs1
290 | 200 | 100000 | – | NC(N)=NCCC[C@H](NC(=O)[C@H](Cc1cccnc1)NC(=O)[C@@H](Cc1ccccc1)NS(=O)(=O)Cc1ccccc1)C(=O)c1nccs1
380 | – | 19300 | 64 | CC[C@@H](C)[C@H](NC(=O)[C@@H](Cc1ccccc1)NS(=O)(=O)Cc1ccccc1)C(=O)N[C@@H](CCCN=C(N)N)C(=O)c1nccs1
– | – | – | 71 | Cc1cccc(C[C@H](NC(=O)[C@@H](Cc2ccccc2)NS(=O)(=O)Cc2ccccc2)C(=O)N[C@@H](CCCN=C(N)N)C(=O)c2nccs2)c1
– | – | – | 90 | Cc1ccccc1C[C@H](NC(=O)[C@@H](Cc1ccccc1)NS(=O)(=O)Cc1ccccc1)C(=O)N[C@@H](CCCN=C(N)N)C(=O)c1nccs1
– | – | – | 500 | N=C(N)NCCC[C@H](NC(=O)[C@H](Cc1cccnc1)NC(=O)[C@@H](Cc1ccccc1)NS(=O)(=O)Cc1ccccc1)C(=O)c1nccs1
27 | 42 | 4000 | 95 | N=C(N)NCCC[C@H](NC(=O)[C@H](Cc1ccccc1)NC(=O)[C@@H](Cc1ccccc1)NS(=O)(=O)Cc1ccccc1)C(=O)c1nccs1
2400 | 1450 | 100000 | 69 | N#CC[C@H](NC(=O)[C@@H](Cc1ccccc1)NS(=O)(=O)Cc1ccccc1)C(=O)N[C@@H](CCCNC(=N)N)C(=O)c1nccs1
210 | 90 | > 30000 | > 333 | N=C(N)NCCC[C@H](NC(=O)[C@H](Cc1ccccc1F)NC(=O)[C@@H](Cc1ccccc1)NS(=O)(=O)Cc1ccccc1)C(=O)c1nccs1
900 | 340 | 50000 | 147 | N#Cc1ccc(C[C@H](NC(=O)[C@@H](Cc2ccccc2)NS(=O)(=O)Cc2ccccc2)C(=O)N[C@@H](CCCNC(=N)N)C(=O)c2nccs2)cc1
160 | 170 | 12000 | – | Cc1cccc(C[C@H](NC(=O)[C@@H](Cc2ccccc2)NS(=O)(=O)Cc2ccccc2)C(=O)N[C@@H](CCCNC(=N)N)C(=O)c2nccs2)c1
210 | 160 | 11200 | 70 | N=C(N)NCCC[C@H](NC(=O)[C@H](Cc1ccc(F)c(F)c1)NC(=O)[C@@H](Cc1ccccc1)NS(=O)(=O)Cc1ccccc1)C(=O)c1nccs1
